# Laboratory results published in ChEMBL document CHEMBL3421532, “Synthesis and antiproliferative activity of α-branched α,β-unsaturated ketones in human hematological and solid cancer cell lines” (Eur J Med Chem, 2015).
# pIC50: −log10 of the molar value. The source made the active and inactive calls. No cut-off for these calls is given here.
# Tests used:
# [1] = Antiproliferative activity against human NB4 cells assessed as cell growth inhibition after 48 hrs by XTT assay; assay type: functional, cell-based; conditions: NB-4, 48 h
# Outline: (§1)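 NB4 grown in RPMI 1640 with 10% FBS and penicillin/streptomycin, A549 and MCF-7 in DMEM, all at 37 °C and 5% CO2. Cells seeded at 1.5∙10⁴ (NB4) or 1.0∙10⁴ (A549, MCF-7) per well. Adherent lines dosed 24 h after plating, NB4 shortly after. Triplicate concentrations from 0.1 to 100, DMSO control at 0.5% v/v. After 48 h exposure, XTT added for 2 h. A450 minus A690 read, GI50 reported with SE.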
# [2] = Cell cycle arrest in human NB4 cells assessed as increase in cell population at G2/M phase at 5 uM after 48 hrs by flow cytometry; assay type: functional, cell-based; conditions: NB-4
# Outline: (§2)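 Cells seeded in 6-well plates at 1∙10⁶ (NB4) or 0.45∙10⁶ (A549, MCF-7) per well. Treated for 48 h at 10 (NB4, MCF-7), 20 and 30 (A549), or, for NB4, a lower 5; DMSO solvent control. Cell cycle phase distribution and sub-G1 measured by flow cytometry. Mean of two independent experiments.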
# NB-4 [3] = assay: Induction of cell death in human NB4 cells assessed as elevated sub-G1 population at 10 uM after 48 hrs by flow cytometry; assay type: functional, cell-based; outline: as §2
# MCF7 [4] = assay: Antiproliferative activity against human MCF7 cells assessed as cell growth inhibition after 48 hrs by XTT assay; assay type: functional, cell-based; conditions: MCF7, 48 h; outline: as §1
# A549 [5] = assay: Antiproliferative activity against human A549 cells assessed as cell growth inhibition after 48 hrs by XTT assay; assay type: functional, cell-based; conditions: A549, 48 h; outline: as §1
# NB-4 [6] = assay: Acceleration of RA-induced granulocytic differentiation in human NB4 cells in presence of all-trans retinoic acid relative to control; assay type: functional
# [7] = Induction of apoptosis in human NB4 cells assessed as cell death; assay type: functional, NB-4
# Outline: (§3)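 NB4 acute promyelocytic leukemia cells were grown in RPMI 1640 + GlutaMAX with 10% FBS and penicillin/streptomycin at 37 °C under 5% CO₂. Cells were seeded in 6-well plates at 1∙10⁶ per well and treated for 24 and 48 h; DMSO served as the solvent control. Apoptotic cells were quantified by annexin V binding. Values are the mean of two independent experiments.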
# NB-4 [8] = assay: Antiproliferative activity against human NB4 cells assessed as decrease in cell viability at 1 uM after 96 hrs by trypan blue exclusion test; assay type: functional, cell-based
# Outline: (§4)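 Log-phase NB4 cells at 0.5 × 10⁶ cells/ml were exposed to test agent alone or combined with 1 µM retinoic acid for 24, 48, 72 and 96 h. At each time point, aliquots were stained with 0.2% trypan blue, and viable and dead cells were counted on a hematocytometer.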
# [9] = Cell cycle arrest at G0/G1 phase in human NB4 cells at 1 uM by flow cytometry; assay type: functional, cell-based; conditions: NB-4
# MCF7 [10] = assay: Cell cycle arrest in human MCF7 cells assessed as increase in cell population at G2/M phase at 10 uM after 48 hrs by flow cytometry; assay type: functional, cell-based; outline: as §2
# A549 [11] = assay: Induction of apoptosis in human A549 cells at 20 to 30 uM after 24 to 48 hrs by annexin V binding assay; assay type: functional, cell-based
# Outline: (§5)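 Cells seeded in 6-well plates at 1∙10⁶ (NB4) or 0.45∙10⁶ (A549, MCF-7) per well. Treated at 5 (NB4), 20 and 30 (A549) or 10 (MCF-7). Apoptotic cell percentage measured by annexin V binding after 24 and 48 h. Mean of two independent experiments.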
# A549 [12] = assay: Cell cycle arrest in human A549 cells assessed as increase in cell population at S phase at 30 uM after 48 hrs by flow cytometry; assay type: functional, cell-based; outline: as §2
# [13] = Cell cycle arrest in human NB4 cells assessed as increase in cell population at S phase at 5 uM after 48 hrs by flow cytometry; assay type: functional, cell-based; conditions: NB-4; outline: as §2
# [14] = Induction of apoptosis in human NB4 cells assessed as cell death at 5 uM after 24 hrs by annexin V binding assay; assay type: functional, NB-4; outline: as §3
# MCF7 [15] = assay: Cell cycle arrest in human MCF7 cells assessed as increase in cell population at S phase at 10 uM after 48 hrs by flow cytometry; assay type: functional, cell-based; outline: as §2
# A549 [16] = assay: Cell cycle arrest in human A549 cells assessed as slight increase in cell accumulation at G2/M phase at 20 uM after 48 hrs by flow cytometry; assay type: functional, cell-based; outline: as §2
# A549 [17] = assay: Cell cycle arrest in human A549 cells assessed as slight increase in cell population at S phase at 20 uM after 48 hrs by flow cytometry; assay type: functional, cell-based; outline: as §2
# MCF7 [18] = assay: Induction of apoptosis in human MCF7 cells at 10 uM after 24 to 48 hrs by annexin V binding assay; assay type: functional, cell-based; outline: as §5
# NB-4 [19] = assay: Induction of apoptosis in human NB4 cells at 5 uM after 24 to 48 hrs by annexin V binding assay; assay type: functional, cell-based; outline: as §5
# [20] = Cell cycle arrest in human NB4 cells assessed as increase in cell population at G0/G1 phase at 5 uM after 48 hrs by flow cytometry; assay type: functional, cell-based; conditions: NB-4; outline: as §2
# NB-4 [21] = assay: Antiproliferative activity against human NB4 cells assessed as decrease in cell viability at 1uM in presence of 1 uM all-trans retinoic acid after 96 hrs by trypan blue exclusion test; assay type: functional, cell-based; outline: as §4
# NB-4 [22] = assay: Induction of granulocytic differentiation in human NB4 cells at 1 uM after 24 to 96 hrs by NBT assay; assay type: functional, cell-based
# Outline: (§6)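 NB4 cells were treated with agent, 1 µM retinoic acid, or both, for 24–96 h. Differentiation was scored as reduction of NBT to formazan after PMA stimulation. NBT-positive cells were counted in 5 non-overlapping fields at ×400 and averaged per field. Three independent experiments; mean ± SD.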
# NB-4 [23] = assay: Induction of granulocytic differentiation in human NB4 cells at 1 uM after 48 hrs by CD11b assay (reference value: 8.5%); assay type: functional
# NB-4 [24] = assay: Acceleration of RA-induced granulocytic differentiation in human NB4 cells at 1 uM after 48 hrs by CD11b assay in presence of 1 uM all-trans retinoic acid (reference value: 79.9%); assay type: functional
# [25] = Cell cycle arrest in human NB4 cells assessed as accumulation of cells at G0/G1 phase at 1 uM after 24 hrs by flow cytometry in presence of 1 uM all-trans retinoic acid; assay type: functional, cell-based; conditions: NB-4
# NB-4 [26] = assay: Acceleration of RA-induced granulocytic differentiation in human NB4 cells at 1 uM after 24 to 96 hrs by NBT assay in presence of 1 uM all-trans retinoic acid relative to control; assay type: functional; outline: as §6
smiles,measurement,setting,value
C=C(C/C(=C\c1ccc(OC(=O)c2ccccc2)cc1)C(=O)c1ccc(OC)cc1)C(=O)c1ccc(OC)cc1,pIC50,[1],5.17
same,Activity,[2],Active
same,Activity,NB-4 [3],Active
same,pIC50,MCF7 [4],< 4.00
same,pIC50,A549 [5],< 4.00
O=C(/C=C/c1cccc(S(=O)(=O)Nc2ccccc2)c1)NO [BELINOSTAT],Activity,NB-4 [6],13%
same,Activity,[7],20%
CC1=C(/C=C/C(C)=C/C=C/C(C)=C/C(=O)O)C(C)(C)CCC1,Activity,NB-4 [8],Active
same,Activity,[9],17.3%
C=C(C(=O)c1ccc(OC)cc1)C(OC(C)=O)c1ccc(Cl)cc1Cl (stereo not given),pIC50,[1],5.27
same,Activity,MCF7 [10],Active
same,Activity,A549 [11],Active
same,Activity,A549 [12],Active
same,Activity,[13],Active
same,Activity,[14],>50%
same,Activity,MCF7 [15],Active
same,Activity,NB-4 [3],Active
same,pIC50,MCF7 [4],5.08
same,pIC50,A549 [5],4.75
same,Activity,A549 [16],Active
same,Activity,A549 [17],Active
COc1cccc2c1C(=O)c1c(O)c3c(c(O)c1C2=O)C[C@@](O)(C(=O)CO)C[C@@H]3O[C@H]1C[C@H](N)[C@H](O)[C@H](C)O1 [DOXORUBICIN],Activity,[7],80%
CCN(CC)C/C(=C\c1ccc([N+](=O)[O-])cc1)C(=O)c1ccc(OC)cc1,pIC50,[1],5.92
same,Activity,MCF7 [10],Active
same,Activity,[13],Active
same,Activity,MCF7 [15],Active
same,Activity,NB-4 [3],Active
same,pIC50,MCF7 [4],5.37
same,pIC50,A549 [5],4.66
same,Activity,MCF7 [18],Active
COc1cc2nc(N3CCCN(C)CC3)nc(NC3CCN(Cc4ccccc4)CC3)c2cc1OC,Activity,NB-4 [6],10%
C=C(C(=O)c1ccc(OC)cc1OC)C(OC(C)=O)c1ccc([N+](=O)[O-])cc1 (stereo not given),pIC50,[1],5.30
same,Activity,[13],Active
same,Activity,[14],>50%
same,Activity,NB-4 [3],Active
same,pIC50,MCF7 [4],4.98
same,pIC50,A549 [5],4.36
COc1ccc(C(=O)/C(=C/c2ccc([N+](=O)[O-])cc2)CC(C)C)cc1,Activity,NB-4 [19],inactive
same,pIC50,[1],6.22
same,inhibition,NB-4 [8],Active
same,Activity,[20],Active
same,Activity,[9],inactive
same,Activity,NB-4 [21],Active
same,Activity,NB-4 [22],inactive
same,Activity,NB-4 [3],Active
same,pIC50,MCF7 [4],< 4.00
same,Activity,NB-4 [23],9.5%
same,Activity,NB-4 [24],87.9%
same,pIC50,A549 [5],< 4.00
same,Activity,[25],18.2%
same,Activity,NB-4 [26],8%
CC(=O)OC/C(=C\c1ccccc1F)C(=O)c1ccccc1,pIC50,[1],5.24
same,Activity,[13],Active
same,Activity,[14],>50%
same,Activity,NB-4 [3],Active
same,pIC50,MCF7 [4],4.84
same,pIC50,A549 [5],4.16
C=C(C(=O)c1ccc(OC)cc1)C(O)c1ccc([N+](=O)[O-])cc1 (stereo not given),pIC50,[1],5.27
same,Activity,MCF7 [10],Active
same,Activity,[2],Active
same,Activity,MCF7 [15],Active
same,Activity,NB-4 [3],Active
same,pIC50,MCF7 [4],4.96
same,pIC50,A549 [5],4.62
O=[As][As+](=O)[O-] (stereo not given) [ARSENIC TRIOXIDE],Activity,[7],27%
